From PubChem
This is a sample that favours compounds with a hit; in the whole collection about 4.2% have one here.
Rad51 HR inh = Rad51 (human) homologous recombination inhibition; hRad51 DNA strand exchange, fluorescence dequenching; inhibition, % at 10 µM; AID 1385; 200,000 compounds, 0.085% hits; Q06609;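 active means inhibition above 40% at the single screening dose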
Target sequence (Q06609 whole entry, looked up): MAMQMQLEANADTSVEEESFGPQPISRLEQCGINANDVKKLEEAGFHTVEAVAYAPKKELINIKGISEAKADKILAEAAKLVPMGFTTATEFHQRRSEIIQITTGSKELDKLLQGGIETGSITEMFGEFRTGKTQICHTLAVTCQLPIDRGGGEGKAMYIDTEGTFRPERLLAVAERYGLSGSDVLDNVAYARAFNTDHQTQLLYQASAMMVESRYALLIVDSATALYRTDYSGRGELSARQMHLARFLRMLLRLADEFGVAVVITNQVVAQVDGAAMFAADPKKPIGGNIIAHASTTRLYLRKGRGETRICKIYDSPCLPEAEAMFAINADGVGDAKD
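material = hRad51 filaments on single-stranded DNA | reagent = Donor/quencher-labelled 47-bp dsDNA substrate | compound = 10 µM final, single point | schedule = strand-exchange reaction 15 min at room temperature | measured by = fluorescein emission 520 nm, excitation 485 nm | read-out basis = % inhibition versus plate control and blank means | benchmarks = plate controls and plate blanks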
Autophagy mod = autophagy modulation, high-content screen; MEF GFP-LC3 puncta imaging; test concentration mostly 10 µM; calls only at 10 µM (by protocol); 190,000 compounds, 0.98% hits;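 active means percentage of spot-positive cells more than 3 SD above its plate mean, without a fluorescence outlier flag or 80% toxicity; inconclusive means no clear call, values can overlap the other calls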
KCC2 mod = modulates chloride dependent transport by human KCC2; Q9H2X9; KCC2 cells, thallium flux FluoZin-2 fluorescence; B-score of Tl+ flux slope (higher = more flux/activation; lower = inhibition) at 10 µM; 190,000 compounds, 2.2% hits;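 active means thallium flux slope and its plate-corrected score both differing from the plate sample mean at a set confidence after two filtering rounds, in either direction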;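 further: slope of fluorescence scaled to starting intensity during 10 to 20 s after thallium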
WT yeast gro inh = growth inhibition of WT yeast, mitochondrial fusion screen | mitochondrial fusion phenotypic screen, WT strain | inhibition, % at 10 µM | 190,000 compounds, 2.1% hits | AID 1362; in the data active means inhibition above about 58%; tested in S. cerevisiae
SKKanGAS inh = inhibitors of SKKanGAS S. pyogenes growth in kanamycin (SK-promoter or general growth effect); BacTiter-Glo, 6 h; inhibition, % at 7.5 µM; 300,000 compounds, 1.3% hits; AID 1662;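 active means mean replicate score, as percent of positive control median, at least 50; inconclusive means mean below 50 but one replicate at or above 50; inactive means mean and every replicate below 50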;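 further: strain carries kanamycin resistance gene driven by streptokinase promoter and grows in 40 µg/ml kanamycin; loss of luminescence reflects streptokinase promoter inhibition or plain growth inhibition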
Ins promoter up = MIN6 insulin promoter up-regulation. 190,000 compounds, 0.3% hits. z-score at 5 µM. AID 1625. MIN6 insulin promoter-GFP reporter, high-content imaging; stronger effect = higher value;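 active means z-score above 3 at 5 µM with at least 500 cells counted in the well; inconclusive means wells under 500 cells, flagged as cytotoxic or low count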
KCC2 sec1 = KCC2 (human) modulation, secondary assay; shares compounds with KCC2 mod; HEK293-KCC2, thallium flux, FluoZin2 fluorescence; stronger effect = higher value; AID 1713; 3,700 compounds, 15% hits; normalised thallium flux (F/F0 slope) at 10 µM;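 active means thallium flux slope above the same plate's solvent-only control mean plus 3 SD; inconclusive means the two replicate wells disagree; inactive means no significant difference from solvent-only control wells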
KCC2 bumet counter = thallium flux persisting under bumetanide in KCC2 cells, counter-screen secondary assay | 3,700 compounds, 49% hits | AID 1714 | shares compounds with KCC2 mod | normalized thallium flux at 10 µM | HEK293-KCC2 + bumetanide/ouabain, thallium flux FluoZin2; stronger effect = higher value;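 active means thallium entry rate above the same plate's blocked-transporter control wells by more than 3 SD; inconclusive means the two repeat wells disagree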;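 further: raw slope of fluorescence over initial fluorescence between 10 and 20 s after thallium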
KCC2 sec2 = KCC2 (human) modulation, second secondary assay. shares compounds with KCC2 mod. HEK293-KCC2, thallium flux FluoZin2 fluorescence; actives lie on both sides; F/F0 rise rate, 10–20 s post-thallium. normalized thallium flux at 10 µM. 3,700 compounds, 23% hits. AID 1715;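 active means thallium flux slope more than 3 SD above or below the plate's solvent-only control mean, mostly below; inconclusive means the two repeat wells disagreed; inactive means no significant shift from solvent-only controls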
HEK293 Tl flux = acts in parental HEK cells, KCC2 counter-screen | shares compounds with KCC2 mod | HEK293 parental cells, thallium flux FluoZin2, ouabain; baseline-ratio fluorescence slope, 10–20 s after thallium | thallium flux rate (normalised fluorescence) at 10 µM | 3,700 compounds, 46% hits;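 active means thallium flux rate significantly above the same plate's solvent-only control wells, beyond their mean plus 3 SD; inconclusive means the two replicate wells gave conflicting results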
KCC2 ouabain = KCC2 (human) modulation, ouabain retest | 3,700 compounds, 48% hits | raw Tl+ flux slope (below DMSO = inhibition, above = activation) at 10 µM | shares compounds with KCC2 mod | HEK293-KCC2, thallium flux FluoZin2 fluorescence; bidirectional: low = inhibitor, high = activator;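 active means thallium flux slope beyond 3 SD from same-plate DMSO control mean in most replicates, usually higher, sometimes lower; inconclusive means repeat tests gave conflicting results; inactive means no significant difference from controls in most replicates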;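 further: slope of initial-normalized fluorescence between seconds 10 and 20 after thallium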
HEK counter2 = parental HEK flux effect, counter-screen 2 | shares compounds with KCC2 mod | HEK293 parental, thallium flux FluoZin-2 fluorescence slope | thallium flux slope at 10 µM | 3,700 compounds, 33% hits | AID 1718;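 active means thallium flux slope above the same plate's solvent-control mean plus 3 SD in both duplicate wells; inconclusive means duplicate wells that disagreed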;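 further: run without ouabain in cells lacking the KCC2 cotransporter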
Numbers stand for hits; – = inactive; ? = inconclusive; · = no result given; + = active, no number.

SMILES | Rad51 HR inh | Autophagy mod | KCC2 mod | WT yeast gro inh | SKKanGAS inh | Ins promoter up | KCC2 sec1 | KCC2 bumet counter | KCC2 sec2 | HEK293 Tl flux | KCC2 ouabain | HEK counter2
Nn1c(COc2ccc(Cl)cc2)n[nH]c1=S | – | – | -3.3 | – | – | – | – | – | ? | – | 0.035 | –
Cn1c(-c2ccccc2)c(C(=O)CCl)c2ccccc21 | – | – | -3.9 | – | – | – | – | – | – | 0.0051 | 0.016 | 0.0091
COc1ccccc1C(=O)NC(=S)Nc1ccccc1N1CCCC1 | · | · | · | · | – | · | · | · | · | · | · | ·
Cc1ccccc1C1NC(=S)NC2=C1C(=O)CCC2 (centres undefined) | – | – | – | – | – | – | · | · | · | · | · | ·
O=C(CSc1ccc(-c2ccccc2)nn1)c1ccccc1 | – | – | -4.08 | – | – | – | – | ? | 0.0215 | – | ? | –
O=C1C2CCCCN2C(=O)N1CCCCN1CCN(c2cccc(Br)c2)CC1 (centres undefined) | · | · | · | · | – | · | · | · | · | · | · | ·
O=C(Oc1c(-c2ccccc2)c(=O)n2c3c(cccc13)CC2)c1ccccc1 | – | · | -4.4 | · | – | – | – | – | – | 0.0054 | 0.013 | 0.0072
COc1ccc(-c2nc(N)ncc2-c2csc(C)n2)c(O)c1OC | – | – | – | – | – | · | · | · | · | · | · | ·
S=c1[nH]nc(-c2ccc(Br)cc2)n1Cc1ccccc1 | – | – | 23.7 | – | – | – | – | 0.0267 | – | 0.0255 | 0.0289 | ?
CCOC(=O)Nc1sc2c(c1C(=O)OCC)CCC2 | – | – | – | – | – | – | · | · | · | · | · | ·
CC1(C)Cc2c(C#N)c(NCCc3ccccc3)nc(-c3ccco3)c2CO1 | – | – | – | – | – | · | – | – | – | – | – | –
O=C(NCC1CCCO1)C(c1cccs1)N(C(=O)c1ccc(-c2ccccc2)[nH]1)C1CCCC1 (centres undefined) | · | – | -5.7 | – | – | · | – | – | ? | – | 0.015 | –
CC(/C=C1\SC(=S)N(CCC(=O)Nc2ccc(O)cc2)C1=O)=C\c1ccccc1 | · | · | · | · | – | · | · | · | · | · | · | ·
Oc1ccc(/C=N/NC(=S)NCc2ccco2)cc1 | – | – | – | – | – | – | · | · | · | · | · | ·
CCCCc1c(C)nc2ccccc2c1SCCC(=O)O | – | – | – | – | – | – | · | · | · | · | · | ·
CCOc1ccc(NC(=O)CC2C(=O)N(c3ccccc3)C(=O)N2CCc2cccs2)cc1 (centres undefined) | – | – | – | – | – | – | · | · | · | · | · | ·
Cc1cc(C)nc(Sc2ncnc3sc4c(c23)CCC4)n1 | – | – | 7.63 | – | – | · | · | · | · | · | · | ·
Cc1ccc(S(=O)(=O)N2CCCC2C(=O)Nc2nc3ccccc3s2)cc1 (centres undefined) | – | – | – | – | – | – | · | · | · | · | · | ·
CCSS(=O)(=O)c1cccc2cccnc12 | – | · | 3.9 | · | – | – | ? | 0.0079 | – | 0.01 | ? | 0.014
O=C1C2C3c4ccccc4C(c4ccccc43)C2C(=O)N1Cc1ccccn1 (centres undefined) | – | – | – | – | – | – | · | · | · | · | · | ·
CC(=O)Cc1nsc(NC(=O)c2ccc(-c3cc(C(F)(F)F)ccc3Cl)o2)n1 | – | – | – | – | – | · | · | · | · | · | · | ·
O=C1C2Sc3[nH]c(=O)sc3C(c3ccccc3)C2C(=O)N1c1ccccc1 (centres undefined) | – | – | -12 | – | – | – | ? | – | 0.017 | – | ? | –
COc1nc(OCCNC(C)=O)nc(N(C)C)n1 | – | – | – | – | – | – | – | – | – | – | – | –
O=[N+]([O-])c1c(NCCCO)cc(Sc2nc3ccccc3s2)c2nonc12 | · | – | 3.2 | – | 78 | · | – | 0.019 | – | 0.013 | ? | 0.016
O=C(CSc1ccc(-c2ccccc2)nn1)Nc1ccc2c(c1)OCCO2 | · | – | -6.19 | – | – | – | – | – | 0.0222 | – | 0.014 | –
SMILES | Rad51 HR inh | Autophagy mod | KCC2 mod | WT yeast gro inh | SKKanGAS inh | Ins promoter up | KCC2 sec1 | KCC2 bumet counter | KCC2 sec2 | HEK293 Tl flux | KCC2 ouabain | HEK counter2
C/C(=N\NC(=O)c1ccc(C)cc1C)c1ccc2c(c1)OCO2 | – | – | – | – | – | – | · | · | · | · | · | ·
O=C(N/N=C/c1cccnc1)c1cccs1 | – | · | -3.7 | · | – | – | – | – | – | – | – | –
CCn1c(SCC(=O)Nc2ccc(N3CCOCC3)cc2)nnc1-c1ccco1 | · | · | · | · | – | · | · | · | · | · | · | ·
Cc1ccc2c(c1)C1CN(C)CCC1N2C(=S)NC(=O)c1ccc(Br)cc1 (centres undefined) | – | – | 133 | – | – | – | 0.041 | 0.11 | ? | 0.13 | 0.085 | 0.035
CC(=O)Oc1ccc(Cl)cc1/C=C/c1cc(OC(C)=O)c2ccccc2n1 | – | – | – | – | – | · | · | · | · | · | · | ·
Cc1ccc(OCCN(C)C(=O)C2CCC(=O)N(CC3CCCCC3)C2)cc1 (centres undefined) | · | · | · | · | – | · | · | · | · | · | · | ·
C=CCn1c(SCc2ccc(C(=O)O)cc2)nc2sc(C)c(C)c2c1=O | · | · | 46 | · | – | – | 0.021 | 0.053 | ? | 0.035 | 0.05 | 0.014
O=C(N/N=C\c1ccc(O)c([N+](=O)[O-])c1)C1COc2ccccc2O1 (centres undefined) | – | · | · | · | – | – | · | · | · | · | · | ·
CCc1cc2cc(C)cc(C)c2[nH]c1=S | – | – | 124 | – | – | – | – | 0.0244 | 0.114 | 0.111 | 0.0861 | 0.11
Cc1nn(Cc2ccccc2)c(Cl)c1/C=C/C(=O)OC(C(=O)NC(N)=O)C(C)C (centres undefined) | – | – | – | – | – | – | · | · | · | · | · | ·
N=C1S/C(=C\c2ccco2)C(=O)N1c1nccs1 | – | – | 18.8 | – | 80.7 | – | 0.0277 | 0.0745 | ? | 0.028 | 0.0493 | 0.015
C=CCNC(=S)NC(=O)c1ccc(C)c(Br)c1 | – | – | 40 | – | – | – | 0.018 | 0.092 | – | ? | 0.064 | 0.022
CN=C(Nc1ccc(C(=O)OC)s1)c1ccc(Cl)cc1 | – | – | – | – | · | – | · | · | · | · | · | ·
Cc1cccc(C(=O)NCC(=O)OC(C)C(=O)Nc2ccc(Cl)cn2)c1 (centres undefined) | · | · | · | · | – | · | · | · | · | · | · | ·
CC(C)c1ccc(-c2nc(N3CCCCCC3)nc3n[nH]c(N)c23)cc1 | – | – | · | – | – | · | · | · | · | · | · | ·
C(=N\Nc1nc2ccccc2s1)/c1ccccn1 | – | · | 6.9 | · | 75 | – | – | ? | – | ? | – | –
O=c1c2ccccc2nc(-c2ccc([N+](=O)[O-])cc2)n1O | – | – | 9 | – | – | – | ? | 0.02 | – | 0.016 | 0.028 | ?
Cc1cc(C)c2[nH]c(=O)c(CN(CC3CCCO3)S(=O)(=O)c3ccc4c(c3)OCCO4)cc2c1 (centres undefined) | – | – | – | – | – | – | · | · | · | · | · | ·
